p97 inhibitor: human p97 ATPase inhibition. inhibition, % at 8 µM. hit rate 0.42% among 220,000. recombinant p97 ATPase, Kinase-Glo ATP luminescence, 3 h. P55072; in the data active = inhibition above about 15%
Target sequence (P55072 whole entry, looked up): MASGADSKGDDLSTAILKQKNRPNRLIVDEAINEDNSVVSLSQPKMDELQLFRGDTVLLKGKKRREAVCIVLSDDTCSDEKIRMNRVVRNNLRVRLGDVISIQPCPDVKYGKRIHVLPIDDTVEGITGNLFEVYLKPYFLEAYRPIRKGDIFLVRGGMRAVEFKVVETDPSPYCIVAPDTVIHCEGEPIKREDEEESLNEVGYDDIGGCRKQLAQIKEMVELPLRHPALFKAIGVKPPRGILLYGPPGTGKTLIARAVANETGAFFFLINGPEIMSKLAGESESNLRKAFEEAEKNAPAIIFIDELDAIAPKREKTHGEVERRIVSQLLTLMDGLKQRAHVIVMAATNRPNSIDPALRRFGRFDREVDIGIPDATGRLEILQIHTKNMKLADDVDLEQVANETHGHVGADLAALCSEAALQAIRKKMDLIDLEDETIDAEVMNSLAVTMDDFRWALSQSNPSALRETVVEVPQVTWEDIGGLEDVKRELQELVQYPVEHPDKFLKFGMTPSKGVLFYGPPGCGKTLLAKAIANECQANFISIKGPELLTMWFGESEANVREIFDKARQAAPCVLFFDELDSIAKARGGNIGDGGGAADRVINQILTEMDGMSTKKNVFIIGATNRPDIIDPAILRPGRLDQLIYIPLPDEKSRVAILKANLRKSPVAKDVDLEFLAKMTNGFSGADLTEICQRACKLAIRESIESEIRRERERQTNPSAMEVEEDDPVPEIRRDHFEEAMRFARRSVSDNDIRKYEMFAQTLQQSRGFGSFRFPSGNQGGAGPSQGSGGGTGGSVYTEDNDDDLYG
HCV NS3 hel inh: HCV NS3 helicase inhibition; NS3 helicase DNA unwinding, Cy5 molecular beacon fluorescence; inhibition, % at 10.9 µM; hit rate 0.56% among 290,000; AID 1800;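 active = inhibition above the mean of all tested compounds plus 3 SD, set per campaign, cut at about 35% in these data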
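Test system: hepatitis C virus NS3 helicase domain fragment enzyme. Also added: annealed dual-labelled DNA beacon duplex, ATP-started. Timing: 60 min unwinding reaction at 25 °C after ATP addition. Technique: Cy5 fluorescence. Measure: % inhibition of unwinding.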
CHOP UPR activ: activators of apoptotic arm of unfolded protein response (CHOP); AID 449763; activation, % at 10 µM; hit rate 0.34% among 330,000; CHO-CHOP luciferase reporter, UPR activation, luminescence; percent of tunicamycin response over DMSO baseline;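 active = at 10 µM dose, activation of 40% or more, normalized to positive control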
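measured by = luciferase luminescence | assay system = CHO-CHOP cells, stable luciferase reporter of PERK-eIF2a-CHOP signalling | amount = 500 reporter cells seeded per well | timing = 6 h compound exposure at 37 °C after overnight seeding | controls = positive tunicamycin 10 µg/mL, negative DMSO alone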
PfM18AAP inh: PfM18AAP enzyme inhibition | hit rate 1.2% among 290,000 | inhibition, % at 7.35 µM | recombinant PfM18AAP, H-Glu-NHMec fluorogenic cleavage;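 active = inhibition above the campaign mean inhibition over all tested compounds plus 3 SD, cut at about 28% in these data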
XBP1 UPR activ: activators of adaptive arm of unfolded protein response (XBP1); CHO-XBP1 luciferase reporter, IRE1-XBP1 UPR activation, luminescence; percent of tunicamycin response, DMSO as zero; activation, % at 20 µM; hit rate 0.33% among 330,000;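 active = versus positive control, 20 µM dose yields 30% or more activation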
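Test system: CHO-XBP1 luciferase reporter cells | Buffer or medium: Serum-containing F12 medium, 10% FBS | Schedule: 6 h compound exposure at 37 °C, 5% CO2 | Detection: Steady-Glo luciferase glow luminescence, 10 min after reagent addition | Read-out basis: Activation, % of tunicamycin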
CHOP inhibitor: inhibitors of CHOP induction in ER stress response; CHO-K1 CHOP-promoter luciferase, tunicamycin-induced, 15-18 h; inhibition, % at 10 µM; hit rate 3.8% among 220,000;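 active = compounds that reduced the stress-induced luciferase reporter signal by more than about 70% of percent inhibition, limit read from the data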
Hits are given with their value; n = inactive; x = not tested or not shown. An excerpt weighted towards active compounds, which were near 4.5% of everything screened.

SMILES | p97 inhibitor | HCV NS3 hel inh | CHOP UPR activ | PfM18AAP inh | XBP1 UPR activ | CHOP inhibitor
Cn1cccc1Cc1nnc(SCC(=O)NCc2ccccc2Cl)n1-c1ccc(F)cc1 | n | n | n | n | n | n
Cn1c(=O)c2ncn(CC(=O)Nc3cccc(-c4nc5ccccc5s4)c3)c2n(C)c1=O | n | n | n | n | n | 81.6
O=c1ccc(=O)n(-c2ccccc2)[nH]1 | n | n | n | n | n | n
Cc1ccn2c(Nc3ccc4c(c3)OCO4)c(-c3ccccn3)nc2c1 | n | n | n | n | n | 78
O=C(CN1CCCCC1)Nc1ccc(NC(=O)c2ccc(Cl)cc2)cc1Cl | n | n | n | n | n | 84.7
CC1CCN(c2ccc(NC(=O)Cn3c(=O)oc4ccccc43)cc2)CC1 | x | n | n | n | n | x
O=S(=O)(c1ccc(Cl)cc1)N1CCN(C(=S)Nc2ccc(F)c(Cl)c2)CC1 | n | n | n | n | n | 77.6
N#CC1=C(N)N(c2ccccc2)C2=C(C(=O)CCC2)C1c1cccs1 (configuration not stated) | n | n | n | 29.1 | n | n
O=C(O)COCC(=O)NCc1csc2ccccc12 | n | n | n | n | n | n
Cc1nc(-c2cccnc2)sc1C(=O)Nc1cccc(C(F)(F)F)c1 | n | n | n | n | n | 83
COCCC(=O)N(Cc1ccc2c(c1)OCO2)C(C(=O)NC1CCCCC1)c1ccncc1 (configuration not stated) | n | n | n | 30 | n | n
O=C(Nc1cccc(S(=O)(=O)Nc2ccccc2F)c1)c1ccc2ccccc2n1 | n | n | n | 30 | n | n
O=S(Cc1ccc(Br)cc1)Cc1nnc(SCc2c(F)cccc2Cl)n1-c1ccccc1 (configuration not stated) | n | n | n | n | n | 74.3
O=C(Cn1ccc2ccccc2c1=O)NCC1COc2ccccc2O1 (configuration not stated) | n | n | n | n | n | n
Cc1oc(-c2ccc(Cl)cc2)cc1-c1nn2c(-c3ccoc3C)nnc2s1 | n | 42 | n | n | n | n
c1ccc(-c2ccc(-c3nc(-c4ccccn4)no3)cc2)cc1 | n | n | n | n | n | 105
COC(=O)COc1ccc(S(=O)(=O)NC2CCCCCC2)cc1 | n | n | n | n | n | n
CCn1c(CCCOc2ccc(Cl)cc2Cl)nnc1SCC(=O)Nc1cc(F)ccc1C | n | n | n | n | n | 84
CCOC(=O)C[n+]1c(C)csc1C | n | n | n | 30 | n | n
CCN(CC(=O)Nc1ccc2c(c1)OCCO2)C(=O)c1ccc([N+](=O)[O-])s1 | x | x | n | x | n | x
CCc1ccc2[nH]c(=O)c(C(c3nnnn3CC3CCCO3)N3CCCc4ccccc43)cc2c1 (configuration not stated) | n | n | n | n | n | 84
CCOC(=O)c1c(NC(=S)Nc2ccccc2)sc2c1CCN(CCc1ccccc1)C2 | n | n | x | n | x | n
COc1ccc(CSc2nc(C)cc(C)c2S(C)(=O)=O)cc1 | n | n | n | 28.7 | n | n
C/C(=N\O)C(=O)OC1CC(C)CCC1C(C)C (configuration not stated) | n | n | n | n | n | 88
O=[N+]([O-])c1ccc(-c2ccc(/C=N/c3c(-c4ccco4)nc4ccccn34)o2)c(Cl)c1 | n | n | x | n | x | 79
SMILES | p97 inhibitor | HCV NS3 hel inh | CHOP UPR activ | PfM18AAP inh | XBP1 UPR activ | CHOP inhibitor
Cc1cccc(CC(=O)N2CCC(n3nccc3NC(=O)C3CC3)CC2)c1 | x | n | n | n | n | x
COc1ccc([N+](=O)[O-])cc1NC(=O)C(C)N(C)Cc1ccc(Br)cc1 (configuration not stated) | n | n | n | n | n | 70
Cc1ccc(-c2cn3nc(C)c(C)nc3n2)cc1 | n | n | n | n | n | 81.3
O=C(CSc1nnc(-c2ccc3c(c2)OCO3)n1-c1ccccc1)c1ccccc1 | n | n | n | n | n | n
Cc1cc(/C=C(/C#N)c2nc3ccccc3[nH]2)c(C)n1-c1ccccc1C(=O)O | n | n | n | n | n | n
CC(C)Oc1ccc(C(=O)OCC(=O)NC2CCCCCC2)cc1 | x | x | n | x | n | x
CCOC(=O)c1ccccc1NC(=O)CSc1ncc(C(=O)OCC)c(N)n1 | n | n | n | n | n | 74.5
CCOC(=O)C1CCN(S(=O)(=O)c2ccc(Br)c(OCC)c2)CC1 | n | n | n | n | n | 88
O=C(c1cc(-c2ccco2)nn1-c1cccc(Cl)c1)N1CCCCC1 | n | n | n | n | n | 71
CCOC(=O)COc1ccc(C(=O)Nc2cccc(Cl)c2C)cc1 | n | n | n | n | n | n
O=C(Cn1nnc(-c2ccc(Cl)cc2)n1)NCC1CCCCC1 | n | n | n | n | n | 90.1
Cc1ccc(-c2ccc(/C=N/N3C(=O)C4C5C=CC(CC5)C4C3=O)o2)c([N+](=O)[O-])c1 (configuration not stated) | n | n | n | n | n | 89
C=CCn1c(C)cc(C(=O)COC(=O)CNC(=O)c2ccccc2)c1C | n | n | n | n | n | 87
COc1ccc(/C=N/NC(=S)Nc2cccc(C(=O)O)c2)cc1OC | n | n | n | n | n | n
CCc1ccc(OC(C)C(=O)Nc2ccccc2C(=O)N2CCOCC2)cc1 (configuration not stated) | x | n | n | n | n | x
Cc1ccc(-c2nc(-c3ccccn3)no2)cc1Cl | n | n | n | n | n | 83
Clc1cccc(CSc2ncn(-c3ccccc3)n2)c1 | n | n | n | n | n | 93
N#Cc1c(C#N)c(O)c2ccccc2c1O | n | n | n | n | n | n
Cc1ccc(OCCCC(=O)Nc2ccc(Br)cc2)cc1 | n | n | n | n | n | 74
Cc1cc(C(=O)CSc2nnc(N)s2)c(C)n1Cc1cccs1 | n | n | n | n | n | n
Cn1c(CSCc2ccc(Cl)cc2)nnc1SCC(=O)Nc1nc2ccccc2s1 | n | n | n | n | n | 92
O=C(CSc1ncnc2sccc12)NCc1ccc2c(c1)OCO2 | x | x | n | x | n | x
CCOC(=O)N1CCN(C(=O)c2ccccc2NC(=O)COc2ccccc2)CC1 | x | n | n | n | n | x
O=C1CC(O)(C(F)F)Oc2ccc3ccccc3c21 (configuration not stated) | n | n | n | n | n | n
N/C(=N\OC(=O)c1ccc(Cl)cc1Cl)c1ccccn1 | n | n | n | n | n | 79
CN=C1S/C(=C\c2cc(C)n(-c3ccccc3F)c2C)C(=O)N1C | n | n | n | n | n | 96.1
CC(=O)OCCNc1cc(SC(C)C)c2nonc2c1[N+](=O)[O-] | n | n | n | n | n | n

Bioassay records as filed in PubChem.
